Laboratory results taken from ChEMBL document CHEMBL1125554, “Studies on pyridonecarboxylic acids. 1. Synthesis and antibacterial evaluation of 7-substituted-6-halo-4-oxo-4H-[1,3]thiazeto[3,2-a]quinoline-3-carboxylic acids” (J Med Chem, 1992).
In brackets after ≈: the same amount, converted by molar mass.

Key:
Escherichia coli = assay: In vitro antibacterial activity against Escherichia coli NIH JC-2; type: functional
How it was run: (§1)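 MIC (μg/mL) by 2-fold agar dilution on Sensitivity Test agar, following the Japan Society of Chemotherapy MIC Committee method. Inocula were about 10⁶ cfu/mL. Growth was read after 20 h incubation at 37 °C.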

Klebsiella pneumoniae = assay: In vitro antibacterial activity against Klebsiella pneumoniae K-1966; type: functional; how it was run: as §1
Pseudomonas aeruginosa = assay: In vitro antibacterial activity against Pseudomonas aeruginosa E-2; type: functional; how it was run: as §1
Shigella flexneri = assay: In vitro antibacterial activity against Shigella flexneri 2a EW-10; type: functional; how it was run: as §1
Serratia marcescens = assay: In vitro antibacterial activity against Serratia marcescens IFO 3736; type: functional; how it was run: as §1
Staphylococcus aureus = assay: In vitro antibacterial activity against Staphylococcus aureus 209P JC-1; type: functional; how it was run: as §1
Micrococcus luteus = assay: In vitro antibacterial activity against Micrococcus luteus ATCC 9341; type: functional; how it was run: as §1
Mus musculus [1] = organism: Mus musculus; assay: Compound was evaluated for oral efficacy on systemic infections in mice by Escherichia coli KC-14; type: functional
How it was run: (§2)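 Male ddY mice (20 ± 2 g), seven per dose group. Challenge was intraperitoneal, 0.5 mL of bacteria suspended in 5% gastric mucin: E. coli KC-14 at 4.3 × 10⁴ cfu/mL or P. aeruginosa E-2 at 2.88 × 10⁵ cfu/mL. Drug was suspended in 0.5% HPC-SL and given orally 2 h (E. coli) or 1 h (P. aeruginosa) after challenge. ED50 was calculated by Probit from 7-day survival.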

Mus musculus [2] = organism: Mus musculus; assay: Compound was evaluated for oral Pseudomonas aeruginosa E-2; type: functional; how it was run: as §2
[3] = Lethal dose on systemic infections in mice after oral administration; type: toxicity, organism-based; conditions: mouse, in vivo
How it was run: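 Acute oral toxicity: the suspension was given orally in 0.5% HPC-SL to Slc:SD rats, although the section heading says mice. Males weighed 141-168 g and females 113-127 g, five per group. LD50 was determined by the method of Weil 7 days after dosing.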

[4] = Escherichia coli, read-out: MIC
[5] = Klebsiella pneumoniae, read-out: MIC
[6] = Pseudomonas aeruginosa, read-out: MIC
[7] = Shigella flexneri, read-out: MIC
[8] = Serratia marcescens, IFO 3736, read-out: MIC
[9] = Staphylococcus aureus, read-out: MIC
[10] = Micrococcus luteus, ATCC 9341, read-out: MIC

Row | Structure (SMILES) | MIC (Escherichia coli; [4]) | MIC (Klebsiella pneumoniae; [5]) | MIC (Pseudomonas aeruginosa; [6]) | MIC (Shigella flexneri; [7]) | MIC (Serratia marcescens; [8]) | MIC (Staphylococcus aureus; [9]) | MIC (Micrococcus luteus; [10]) | ED50 (Mus musculus [1]) | ED50 (Mus musculus [2]) | MIC (Escherichia coli) | MIC (Klebsiella pneumoniae) | MIC (Pseudomonas aeruginosa) | MIC (Shigella flexneri) | MIC (Serratia marcescens) | MIC (Staphylococcus aureus) | MIC (Micrococcus luteus) | LD50 [3]
1 | CN1CCN(c2cc3c(cc2F)c(=O)c(C(=O)O)c2n3C(c3ccccc3)S2)CC1 (stereo unspecified) | 0.2 µg/mL (≈ 0.47 µM) | 0.2 µg/mL (≈ 0.47 µM) | 1.56 µg/mL (≈ 3.67 µM) | 0.2 µg/mL (≈ 0.47 µM) | 0.39 µg/mL (≈ 0.917 µM) | 0.39 µg/mL (≈ 0.917 µM) | 6.25 µg/mL (≈ 14.7 µM) |  |  |  |  |  |  |  |  |  | 
2 | CC1Sc2c(C(=O)O)c(=O)c3cc(F)c(N4CCN(c5ccccc5)CC4)cc3n21 (stereo unspecified) | > 100 µg/mL | > 100 µg/mL | > 100 µg/mL | > 100 µg/mL | > 100 µg/mL | 3.13 µg/mL (≈ 7.36 µM) | 12.5 µg/mL (≈ 29.4 µM) |  |  |  |  |  |  |  |  |  | 
3 | CCN1CCN(c2cc3c(cc2F)c(=O)c(C(=O)O)c2n3C(C)S2)CC1 (stereo unspecified) | 0.05 µg/mL (≈ 0.132 µM) | 0.05 µg/mL (≈ 0.132 µM) | 0.78 µg/mL (≈ 2.07 µM) | 0.025 µg/mL (≈ 0.0662 µM) | 0.1 µg/mL (≈ 0.265 µM) | 0.1 µg/mL (≈ 0.265 µM) | 1.56 µg/mL (≈ 4.13 µM) |  |  |  |  |  |  |  |  |  | 
4 | CC(=O)N1CCN(c2cc3c(cc2F)c(=O)c(C(=O)O)c2n3C(C)S2)CC1 (stereo unspecified) | 0.78 µg/mL (≈ 1.99 µM) | 0.39 µg/mL (≈ 0.996 µM) | 6.25 µg/mL (≈ 16 µM) | 0.39 µg/mL (≈ 0.996 µM) | 1.56 µg/mL (≈ 3.99 µM) | 0.2 µg/mL (≈ 0.511 µM) | 3.13 µg/mL (≈ 8 µM) |  |  |  |  |  |  |  |  |  | 
5 | CC1Sc2c(C(=O)O)c(=O)c3cc(F)c(N4CCN(Cc5ccc(N)cc5)CC4)cc3n21 (stereo unspecified) | 0.2 µg/mL (≈ 0.44 µM) | 0.2 µg/mL (≈ 0.44 µM) | 3.13 µg/mL (≈ 6.89 µM) | 0.1 µg/mL (≈ 0.22 µM) | 1.56 µg/mL (≈ 3.43 µM) | 0.05 µg/mL (≈ 0.11 µM) | 0.39 µg/mL (≈ 0.858 µM) |  |  |  |  |  |  |  |  |  | 
6 | CN1CCN(c2cc3c(cc2F)c(=O)c(C(=O)O)c2n3CS2)CC1 | 0.0125 µg/mL (≈ 0.0358 µM) | 0.025 µg/mL (≈ 0.0716 µM) | 0.39 µg/mL (≈ 1.12 µM) | 0.006 µg/mL (≈ 0.0172 µM) | 0.05 µg/mL (≈ 0.143 µM) | 0.05 µg/mL (≈ 0.143 µM) | 12.5 µg/mL (≈ 35.8 µM) | 1.77 mg/kg | 16.4 mg/kg |  |  |  |  |  |  |  | 
7 | CC1Sc2c(C(=O)O)c(=O)c3cc(F)c(N4CCNC(=O)C4)cc3n21 (stereo unspecified) | 0.39 µg/mL (≈ 1.07 µM) | 0.2 µg/mL (≈ 0.55 µM) | 6.25 µg/mL (≈ 17.2 µM) | 0.1 µg/mL (≈ 0.275 µM) | 3.13 µg/mL (≈ 8.61 µM) | 0.39 µg/mL (≈ 1.07 µM) | 3.13 µg/mL (≈ 8.61 µM) |  |  |  |  |  |  |  |  |  | 
8 | CC(C)N1CCN(c2cc3c(cc2F)c(=O)c(C(=O)O)c2n3C(C)S2)CC1 (stereo unspecified) | 0.2 µg/mL (≈ 0.511 µM) | 0.025 µg/mL (≈ 0.0639 µM) | 1.56 µg/mL (≈ 3.99 µM) | 0.025 µg/mL (≈ 0.0639 µM) | 0.39 µg/mL (≈ 0.996 µM) | 0.05 µg/mL (≈ 0.128 µM) | 3.13 µg/mL (≈ 8 µM) |  |  |  |  |  |  |  |  |  | 
9 | CC1Sc2c(C(=O)O)c(=O)c3cc(F)c(N4CCCNCC4)cc3n21 (stereo unspecified) | 0.2 µg/mL (≈ 0.55 µM) | 0.2 µg/mL (≈ 0.55 µM) | 3.13 µg/mL (≈ 8.61 µM) | 0.1 µg/mL (≈ 0.275 µM) | 0.39 µg/mL (≈ 1.07 µM) | 0.1 µg/mL (≈ 0.275 µM) | 3.13 µg/mL (≈ 8.61 µM) |  |  |  |  |  |  |  |  |  | 
10 | CC1Sc2c(C(=O)O)c(=O)c3cc(F)c(N4CCCC4)cc3n21 (stereo unspecified) | 0.2 µg/mL (≈ 0.598 µM) | 0.1 µg/mL (≈ 0.299 µM) | 0.39 µg/mL (≈ 1.17 µM) | 0.1 µg/mL (≈ 0.299 µM) | 0.78 µg/mL (≈ 2.33 µM) | 0.05 µg/mL (≈ 0.15 µM) | 0.78 µg/mL (≈ 2.33 µM) |  |  |  |  |  |  |  |  |  | 
11 | O=C(O)c1c2n(c3cc(N4CCNCC4)c(Cl)cc3c1=O)CS2 | 0.39 µg/mL (≈ 1.11 µM) | 0.2 µg/mL (≈ 0.568 µM) | 6.25 µg/mL (≈ 17.8 µM) | 0.1 µg/mL (≈ 0.284 µM) | 0.2 µg/mL (≈ 0.568 µM) | 0.2 µg/mL (≈ 0.568 µM) | 6.25 µg/mL (≈ 17.8 µM) |  |  |  |  |  |  |  |  |  | 
12 | CC1Sc2c(C(=O)O)c(=O)c3cc(F)c(N4CCSCC4)cc3n21 (stereo unspecified) | 0.2 µg/mL (≈ 0.546 µM) | 0.2 µg/mL (≈ 0.546 µM) | 0.39 µg/mL (≈ 1.06 µM) | 0.1 µg/mL (≈ 0.273 µM) | 0.39 µg/mL (≈ 1.06 µM) | 0.025 µg/mL (≈ 0.0682 µM) | 0.78 µg/mL (≈ 2.13 µM) |  |  |  |  |  |  |  |  |  | 
13 | CC1Sc2c(C(=O)O)c(=O)c3cc(F)c(N4CCNCC4)cc3n21 (stereo in doubt; 29a) [ULIFLOXACIN] |  |  |  |  |  |  |  |  |  | 0.0125 µg/mL (≈ 0.0358 µM) | 0.006 µg/mL (≈ 0.0172 µM) | 0.2 µg/mL (≈ 0.572 µM) | 0.006 µg/mL (≈ 0.0172 µM) | 0.05 µg/mL (≈ 0.143 µM) | 0.05 µg/mL (≈ 0.143 µM) | 0.78 µg/mL (≈ 2.23 µM) | 
14 | CC1Sc2c(C(=O)O)c(=O)c3cc(F)c(N4CCNCC4)cc3n21 (stereo in doubt; 29l) [ULIFLOXACIN] |  |  |  |  |  |  |  |  |  | 0.78 µg/mL (≈ 2.23 µM) | 0.39 µg/mL (≈ 1.12 µM) | 1.56 µg/mL (≈ 4.46 µM) | 0.78 µg/mL (≈ 2.23 µM) | 3.13 µg/mL (≈ 8.96 µM) | 0.2 µg/mL (≈ 0.572 µM) | 3.13 µg/mL (≈ 8.96 µM) | 
15 | O=C(O)c1cn(C2CC2)c2cc(N3CCNCC3)c(F)cc2c1=O [CIPROFLOXACIN] | 0.0125 µg/mL (≈ 0.0377 µM) | 0.006 µg/mL (≈ 0.0181 µM) | 0.2 µg/mL (≈ 0.604 µM) | 0.006 µg/mL (≈ 0.0181 µM) | 0.1 µg/mL (≈ 0.302 µM) | 0.1 µg/mL (≈ 0.302 µM) | 1.56 µg/mL (≈ 4.71 µM) | 0.45 mg/kg | 9.01 mg/kg |  |  |  |  |  |  |  | 
16 | CC1COc2c(N3CCN(C)CC3)c(F)cc3c(=O)c(C(=O)O)cn1c23 (stereo unspecified) [OFLOXACIN] | 0.1 µg/mL (≈ 0.277 µM) | 0.025 µg/mL (≈ 0.0692 µM) | 1.56 µg/mL (≈ 4.32 µM) | 0.1 µg/mL (≈ 0.277 µM) | 0.39 µg/mL (≈ 1.08 µM) | 0.39 µg/mL (≈ 1.08 µM) | 3.13 µg/mL (≈ 8.66 µM) | 0.55 mg/kg | 23 mg/kg |  |  |  |  |  |  |  | 
17 | Cc1oc(=O)oc1CN1CCN(c2cc3c(cc2F)c(=O)c(C(=O)O)c2n3C(C)S2)CC1 (stereo unspecified) [PRULIFLOXACIN] |  |  |  |  |  |  |  | 0.35 mg/kg | 8.02 mg/kg |  |  |  |  |  |  |  | > 500 mg/kg
